# CHRM1 antagonist: blocks human M1 muscarinic receptor | inhibition, % at 3 µM | 360,000 tested, 1.3% active | CHO-K1 hM1, Fluo-8 calcium fluorescence, ACh EC80 antagonist | P11229;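 active means percent inhibition above its own plate's cutoff, namely the mean of that plate's compound wells plus 3 SD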;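 further: peak over basal fluorescence ratio during 140 s after agonist addition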
# Target sequence (P11229 whole entry, looked up): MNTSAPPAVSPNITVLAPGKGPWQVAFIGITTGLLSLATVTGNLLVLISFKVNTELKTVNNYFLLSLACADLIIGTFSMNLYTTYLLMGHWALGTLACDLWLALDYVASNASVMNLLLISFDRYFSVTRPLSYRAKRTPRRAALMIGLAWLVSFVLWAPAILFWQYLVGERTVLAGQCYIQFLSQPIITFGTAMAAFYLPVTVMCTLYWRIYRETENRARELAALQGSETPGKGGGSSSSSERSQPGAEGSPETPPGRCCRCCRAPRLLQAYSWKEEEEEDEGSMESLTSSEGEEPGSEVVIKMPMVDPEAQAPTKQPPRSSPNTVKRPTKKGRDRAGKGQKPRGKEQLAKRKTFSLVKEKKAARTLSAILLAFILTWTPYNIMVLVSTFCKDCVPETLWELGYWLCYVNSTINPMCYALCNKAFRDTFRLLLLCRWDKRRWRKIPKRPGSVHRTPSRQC
# M1 PAM: potentiates human M1 receptor response to acetylcholine; P11229; CHO-K1 hM1, Fluo-8 calcium fluorescence, ACh EC20; 0% = ACh EC20, 100% = maximal ACh; activation, % at 3 µM; 360,000 tested, 0.088% active; in the data active means activation above about 19%, passing the limit was not always enough
# TAAR1 antagonist: human TAAR1 antagonism | Q96RJ0 | CHO RD-HGA16 TAAR1, Fluo-8 calcium fluorescence, antagonist | inhibition, % at 3 µM | 360,000 tested, 1.5% active | AID 624466;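 active means inhibition above a per-plate cutoff, the mean inhibition of test compounds on that plate plus 3 SD, cut at about 49% in these data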
#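 Test system – hTAAR1-expressing CHO RD-HGA16 cells, Gα16-coupled · Also added – β-PEA at EC80 concentration, post-compound challenge · Compound – 3 µM, single point · Incubation – dye loading 75 min at 37 °C, then 30 min room temperature · Measured by – Fluo-8 intracellular calcium dye fluorescence, real-time kinetic reads · Benchmarks – vehicle and agonist controls · Replicates – singlicate, one well per test compound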
# M1 ag: activates human CHRM1 receptor; P11229; CHO-K1 hM1, Fluo-8 calcium fluorescence, agonist mode; 0% DMSO, 100% acetylcholine EC100; activation, % at 3 µM; 360,000 tested, 0.33% active; AID 588814;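 active means activation above the run's mean compound activation plus 3 SD, cut at about 16% in these data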;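 further: peak over basal fluorescence ratio within a 140 s kinetic read after compound addition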
# TAAR1 agonist: agonists of human TAAR1. Q96RJ0. CHO RD-HGA16 TAAR1, Fluo-8 calcium fluorescence; vehicle wells 0%, saturating PEA agonist 100%. activation, % at 3 µM. 360,000 tested, 0.99% active. AID 624467;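 active means activation above the mean activation of all test compounds in the run plus 3 SD, cut at about 38% in these data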
#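 Signal – calcium-sensitive Fluo-8 signal, excitation 470-495, emission 515-575 nm · System – RD-HGA16 (CHO) cells co-expressing Gα16 and hTAAR1 · Incubation – 17-24 h seeding, 75 min 37 °C dye, 30 min RT · Compound dosing – 3 µM single concentration · Repeats – no replicates (n 1)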
# Hits are given with their value; . = inactive; / = no result given. In the library only some 3.4% were active in any assay of this set; here they are far more common.
SMILES,CHRM1 antagonist,M1 PAM,TAAR1 antagonist,M1 ag,TAAR1 agonist
Cc1ccc(NC2=NCC(Cc3ccc(Br)cc3)S2)cc1 (stereo unspecified),38.2,.,.,.,.
COc1ccc(-c2csc(NC(=S)NC(=O)c3cccs3)n2)cc1Br,.,.,.,.,.
COc1ccc(-c2cc(C3CCN(c4cc(Cl)nc(N)n4)CC3)[nH]n2)cc1,.,.,.,.,43
N#Cc1cccc(C(=O)Nc2cccc(S(=O)(=O)N3CCCC3)c2)c1,38,.,.,.,.
O=c1c(Br)ccc(Br)cc1Br,.,.,.,.,.
CCC(=O)Nc1nnc(S(=O)(=O)N(C)c2cc(C)cc(C)c2)s1,.,.,.,.,.
Cc1cc(/C=C2/C(=O)N(C)C(=S)N2C)ccc1N1CCCC1,.,.,.,.,.
Cc1cc(N2CCNC[C@H]2C)ccc1N1CCN(Cc2ccccc2)[C@@H](C)C1,/,/,.,/,.
CC1NC(C)(C)Cc2c1ccc1ccccc21 (stereo unspecified),.,.,.,.,.
CCCCN(C)C(=O)c1sc(=O)n(Cc2ccc(Cl)c(Cl)c2)c1C,.,.,.,.,.
Cc1nn(C(C)C(=O)NCCN2CCCCCC2)c(=O)c2nn(-c3ccccc3)c(C)c12 (stereo unspecified),58,.,.,.,.
O=C(c1ccccc1)c1cccc[n+]1[O-],.,.,.,.,.
COCCN1C[C@@H](CO)O[C@@H](n2cnc3c(NC4CC4)ncnc32)C1,.,.,.,.,.
COc1ccc(S(=O)(=O)N2CCC[C@@H]2C(=O)N2CCC[C@H]2C(=O)NCc2ccncc2)cc1C,/,/,.,/,.
O=C(O)c1cn(Cc2ccccc2)c2ccc(Cl)cc2c1=O,.,.,.,47,.
COc1ccc(CCC(C)NC2C3CC4CC(C3)CC2C4)cc1 (stereo unspecified),98.7,.,.,.,.
CCN(CC)CCSc1nnc2c3ccccc3n(Cc3ccccc3)c2n1,51.2,.,.,.,.
O=C(CCN1C(=O)/C(=C/c2cccs2)SC1=S)Nc1ccccn1,.,.,49.6,.,.
CCOC(=O)N1CCN(S(=O)(=O)c2ccc(C(=O)N(CCCN(C)C)c3nc4ccc(CC)cc4s3)cc2)CC1,.,.,.,.,.
CC(/C=N/n1c(-c2cccnc2)n[nH]c1=S)=C\c1ccco1,/,/,.,/,.
COC(=O)C1=CC(=O)N2CCN=C2S1,/,/,.,/,.
COc1ccc(/C=N/Nc2ccc([N+](=O)[O-])cc2)cc1O,.,.,.,.,40
CCOC(=O)c1c(C)[nH]c(C(=O)/C(C#N)=C/c2ccc(OC)c(OC)c2)c1C,.,.,.,.,.
CC(C)(C)c1ccc(C(=O)CCC(=O)OCC(=O)NCCc2ccc(S(N)(=O)=O)cc2)cc1,47,.,62,.,.
COc1ccc(CN2C[C@H](COCc3ccccc3)Oc3cccc(F)c3S2(=O)=O)cc1,/,/,.,/,.
SMILES,CHRM1 antagonist,M1 PAM,TAAR1 antagonist,M1 ag,TAAR1 agonist
Cc1cc2c(c(=O)o1)[C@@]1(C(=O)N(C)c3cc(Br)ccc31)C1=C(CCCC1=O)O2,/,/,.,/,.
C=CCn1c(CSCc2ccc(C)cc2)nnc1SCC(=O)NCc1ccccc1,.,.,50,.,.
CCOC(=O)N(C)c1c(CC)nc2c(OCc3ccccc3C)cccn12,.,.,.,.,.
CC(=O)N1CCN(c2ccc(N3CCN(C(C)=O)[C@@H](C)C3)c(C)c2)[C@H](C)C1,/,/,.,/,.
CC(C)C[C@H]1CNC(=S)N1CC1CCN(CCCC2CCCCC2)CC1,83,.,.,.,.
CCc1cc2c(nc1CC)CCCN2S(=O)(=O)c1ccc(F)cc1,/,/,.,/,.
COc1cc(/C=C(\C#N)C(N)=O)ccc1OCc1c(C)no[n+]1[O-],.,.,.,.,.
C#CCNC(=O)C1=C[C@@H](c2csc3ccccc23)C[C@@H](OCc2ccc(CO)cc2)O1,.,.,54,.,.
COc1ccc(NS(=O)(=O)c2ccc(-c3coc(C)n3)cc2)cc1OC,63,.,.,.,.
Cc1cc(OCC(O)CN2CCc3ccccc3C2)cc(C(C)C)c1 (stereo unspecified),31.7,.,.,.,.
CC(CN)(NS(=O)(=O)c1ccccc1)c1ccccc1 (stereo unspecified),.,.,.,.,.
CCO[C@@H]1OC(C(=O)N2CCN(Cc3ccccc3)CC2)=C[C@H](c2ccc(Br)cc2)[C@H]1CCCO,.,.,49,.,.
CCCCN1C2=NC(c3ccccc3)CN2c2ccccc21 (stereo unspecified),39.5,.,.,.,.
CCOC(=O)c1cc(C(=O)OCC)c(=O)[nH]c1SCc1ccccc1,.,.,.,.,41
CC[C@@H](C)[C@@H]1CN([C@@H](C)CN2CCC[C@H]2CN2C(N)=NC[C@H]2CC(C)C)C(=N)N1CCc1ccc(Cl)c(Cl)c1,39,.,.,.,.
S=C(NCc1ccc(Cl)cc1)Nc1ccncc1,44,.,.,.,.
COc1ccc(S(=O)(=O)N2CCN(c3nc(-c4cccnc4)nc4ccccc34)CC2)cc1,.,.,.,.,.
CCc1ccc(C(=O)C[n+]2cccc3cc(OC)ccc32)cc1,59.4,.,.,.,.
CCCCNc1c(-c2ccc(OC)c(Sc3ccc(OC)cc3)c2)nc2ccccn12,50,.,/,.,/
O=c1c2cn(Cc3ccc(F)cc3)c3ccc(F)cc3c-2nn1Cc1ccc(F)cc1,.,.,.,.,.
O=C(Nc1ccccc1)Nc1ccccc1,.,.,.,.,39
CC1OC(CC(=O)O)CC2=C1C(=O)c1c(O)cccc1C2=O (stereo unspecified),46,.,63,.,83
COC(=O)c1ccc(CO/N=C(\NC(C)=O)c2nonc2NC(C)=O)cc1,.,.,.,17,.
N=C1c2ccccc2CN1c1ccc(S(=O)(=O)N2CCCCC2)cc1,73.6,.,.,.,.
N[C@@H](Cc1ccccc1)C(=O)N1CCC(C(=O)N[C@@H](CCC(=O)O)C(=O)O)CC1,.,.,.,.,.
COc1ccc(C(C)=O)cc1CC(=O)Nc1ccccc1-c1ccccc1,.,.,.,.,.
C=CCN=C1NC(c2ccc(Cl)cc2)C(C(=O)OC)=C(C)N1Cc1ccccc1C(F)(F)F (stereo unspecified),/,/,.,/,.
